# Sampled rows, rich in hits. Any-hit rate of the full collection: about 2.1%.
# Statin myotox sup: suppression of simvastatin myotoxicity; C2C12 myotubes + simvastatin, ATP luminescence, 48 h; scaled: DMSO 0, geranylgeraniol control 100; rescue of ATP level, % at 7.49 µM; 0.78% of 330,000 active; AID 602340;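 active = mean ATP rescue above about 67%, or every replicate alone reaching that limit, limit read from the data, passing the limit was not always enough; inconclusive = no clear call, values can overlap the other calls; inactive = mean under the limit and some replicate under it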;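 note: myotubes were challenged with 10 µM simvastatin during compound exposure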
# XiGFP reactiv: activators of X-chromosome reactivation in mouse fibroblasts; XiGFP mouse fibroblasts, % GFP-positive cells imaging, 3 d; cells co-treated with 5-aza-dC sensitizer; scaled so ellipticine positive control = 100%; activation, % at 7.58 µM; 0.055% of 360,000 active;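 active = mean normalized replicate activation at least 10% and every replicate at or above 10%; inconclusive = only one of the two criteria met; inactive = mean below 10% and not all replicates reach 10%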;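 note: 0% = median of on-plate neutral control wells and 100% = ellipticine 6 µM median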
#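 material = 68-5-11 XiGFP fibroblast line | medium = DMEM plus 5-aza-dC sensitizer | schedule = 3 days compound exposure | benchmarks = positive control ellipticine, 6 µM final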
# DENV2 CPE: DENV2-induced cell death inhibition. DENV2-infected cells, cytopathic effect rescue, plate reader. CPE inhibition, % at 9.99 µM. 1.7% of 350,000 active; in the data active = CPE inhibition above about 20%, passing the limit was not always enough; inconclusive = no clear call, values can overlap the other calls; tested in BHK-21 cells;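 note: 0% = median of neutral control wells and 100% = median of positive control wells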
# Cneo AK release: causes C. neoformans cell lysis; adenylate kinase release luminescence, 4 h; normalised: neutral wells 0, clomiphene wells 100; lysis activity, % at 15 µM; 0.2% of 360,000 active;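 active = mean lysis activity across replicates of at least 80%, whatever share of replicates individually reach that level; inactive = mean lysis activity below 80%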
#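 Assay system: Cryptococcus neoformans yeast cells / Dosing: single-point compound dose / Timing: 4 h at 37 °C static, read 1 h later / Measured by: luminescence of released adenylate kinase using an AK detection reagent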
# Starred values were filed as active, the others as inactive; ? = inconclusive; / = no result given.
SMILES,Statin myotox sup,XiGFP reactiv,DENV2 CPE,Cneo AK release
C[C@H]1CN([C@@H](C)CO)C(=O)c2cc(Br)cnc2O[C@H]1CN(C)C(=O)c1ccccc1,0.0,0.0,-9.4,-1.0
COc1ccc(N(C(=O)c2snc(C(N)=O)c2N)C(C(=O)NC2CCCC2)c2ccco2)cc1 (stereo unspecified),-7.9,0.1,16.4,-6.2
O=C(Nc1ccc2nn(-c3ccccc3)nc2c1)c1cccnc1,130.1*,/,/,-1.5
CC(C)NC(=O)Nc1ccc2c(c1)C(=O)N([C@@H](C)CO)C[C@@H](C)[C@@H](CN(C)C(=O)NC1CCCCC1)OCCCC[C@H](C)O2,/,0.1,-8.2,91.7*
C[C@H](CO)N1C[C@H](C)[C@H](CN(C)S(=O)(=O)c2ccc(-c3ccccc3)cc2)OCc2cn(nn2)CCCC1=O,1.6,-0.3,16.1,-1.0
C=CCOC(=O)C1=C(C)NC(=O)NC1C1CC=CCC1 (stereo unspecified),117.1*,/,/,/
S=C1N(c2ccccc2)C(c2ccc(Br)cc2)N2CCCN12 (stereo unspecified),-1.6,0.0,42.0*,2.0
Cc1noc(C)c1S(=O)(=O)Nc1ccc2c(c1)CC(=O)N([C@@H](C)CO)C[C@H](C)[C@@H](CN(C)CC1CC1)O2,9.5,-0.1,-3.5,-4.7
COc1ccc(-c2cnc3c(c2)C(=O)N([C@@H](C)CO)C[C@@H](C)[C@H](CN(C)S(C)(=O)=O)O3)cc1,-0.2,-1.1,2.9,-16.0
Nc1ncc(-c2ccc(F)cc2)nc1N1CCN(CCO)CC1,-13.8,0.1,27.2*,-0.4
Cc1ccccc1OCC(=O)OCC(=O)NCCNC(=O)COC(=O)COc1ccccc1C,12.1,0.1,44.2*,/
CCOC(=O)C1CCCN(C(=S)Nc2ccc(F)cc2)C1 (stereo unspecified),/,2.3,0.0,/
C[C@H](O)C#Cc1cnc2c(c1)C(=O)N([C@@H](C)CO)C[C@@H](C)[C@@H](CN(C)C(=O)Nc1ccc(F)cc1)O2,-8.9,-1.1,-1.0,0.6
CN(CC(=O)NCc1ccco1)CC(=O)Nc1ccc(F)c(F)c1F,109.0*,0.0,11.9,1.6
CC=Cc1ccc2n(c1=O)C[C@H]1[C@H](CO)[C@@H](C(=O)N3CCc4ccccc4C3)N(C(=O)COC)[C@@H]21 (mixture of isomers),/,0.2,0.6,/
COc1ccc(OC)c(NC(=O)COC(=O)Cn2nnc(-c3ccccc3)n2)c1,5.3,-0.1,12.6,0.1
C[C@H](CO)N1C[C@H](C)[C@H](CN(C)C(=O)Nc2ccc3c(c2)OCO3)Oc2ncc(C#Cc3ccc(C(F)(F)F)cc3)cc2C1=O,/,-0.4,7.8,-6.8
CCCNC(=O)N1CC2(C1)CN(C(=O)Nc1ccc(F)cc1)[C@H](CO)c1[nH]c3cc(OC)ccc3c12,/,0.1,23.2*,/
C[C@H]1CN([C@@H](C)CO)C(=O)CCCn2cc(nn2)CO[C@H]1CN(C)Cc1ccc(C(=O)O)cc1,/,-0.3,25.2*,/
COc1ccc2c3c([nH]c2c1)[C@H](CO)N(Cc1ccccc1)CC31CCN(C(=O)c2cccnc2)CC1,/,0.2,/,/
CC(C)c1[nH]nc2c1C(C(C)C)C(C#N)=C(N)O2 (stereo unspecified),71.9*,/,/,0.2
C[C@H](CO)N1C[C@H](C)[C@@H](CN(C)C(=O)Nc2ccccc2)Oc2ccc(NC(=O)CCC(F)(F)F)cc2CC1=O,-22.6,0.3,-2.3,7.5
CN(C[C@@H]1[C@@H](c2ccccc2)[C@H](CO)N1C(=O)C1CC1)C(=O)c1ccccn1,-2.1,0.1,54.0*,2.2
C[C@@H]1CN([C@@H](C)CO)S(=O)(=O)c2ccc(C#CC3CC3)cc2O[C@@H]1CN(C)C(=O)C1CCCCC1,-49.5,-0.9,/,/
COc1ccc(Cc2nnc(NC(=O)c3ccccc3Cl)s2)cc1OC,8.2,0.1,40.8*,-5.6
SMILES,Statin myotox sup,XiGFP reactiv,DENV2 CPE,Cneo AK release
CC(=O)N1c2ccc(S(=O)(=O)NCCC(=O)N3CCCC(C)C3)cc2CC1C (stereo unspecified),-29.6,0.0,35.2*,2.0
CO[C@H]1CN(C)C(=O)c2ccc(NC(=O)NC(C)C)cc2OC[C@H](C)N(C)C[C@@H]1C,/,0.2,-0.9,/
O=C(c1cnccn1)N1CC2(C1)[C@@H](c1ccccc1)[C@@H](CO)N2C(=O)c1ccccc1,/,0.0,10.1,/
CO[C@H]1CN(C)C(=O)c2cc(NC(=O)c3ccccc3F)ccc2OC[C@@H](C)N(C(C)=O)C[C@@H]1C,6.4,0.3,69.8*,50.8
O=c1cc(-c2ccco2)oc2c1ccc1ccccc12,103.3*,/,/,-0.5
COC(=O)CSC1=C(C#N)C(c2ccc3c(c2)OCO3)C2=C(CCCC2=O)N1 (stereo unspecified),3.0,/,/,-5.3
O=S1(=O)CCOC[C@H](Cc2ccccc2)N1Cc1cccc(F)c1,-21.1,0.0,32.1*,1.2
CO[C@H]1CN(C)C(=O)c2cc(NC(=O)NC3CCCC3)ccc2OC[C@@H](C)N(C)C[C@@H]1C,/,0.2,-4.6,/
Cc1ccc(C(=O)N[C@@H](C)CN2C3=NC[C@H](C(C)C)N3C[C@H]2Cc2ccc(O)cc2)cc1Br,-7.7,0.1,106.2*,9.2
Cc1ccc(S(=O)(=O)NCC(=O)NCc2cc(=O)n(C)c(=O)n2C)cc1,3.0,0.1,1.4,0.1
CN1C(c2ccccc2)CCOS1(=O)=O (stereo unspecified),9.3,0.0,47.2*,0.8
CC(C)NC(=O)N(C)C[C@@H]1Oc2c(NC(=O)C3CCCCC3)cccc2C(=O)N([C@H](C)CO)C[C@@H]1C,-7.1,0.0,4.3,2.0
CC(=O)Nc1nnc(SCc2ccc(F)cc2)s1,12.9,/,/,-4.2
O=C(COC(=O)CN1C(=O)C2CCCCC2C1=O)Nc1ccc(S(=O)(=O)N2CCOCC2)cc1 (stereo unspecified),/,0.8,-0.7,-0.5
Nc1ccc2c3c(cccc13)-c1ccccc1-2,125.9*,116.6*,-4.3,4.4
CO[C@@H]1CN(C)C(=O)c2cc(NS(=O)(=O)c3ccccc3C)ccc2OC[C@H](C)NC[C@@H]1C,-2.9,0.3,16.5,0.6
Cc1ccc(-c2nc(NCCCO)c3ccccc3n2)cc1,6.6,-0.2,31.3*,-0.6
CC(C)C[C@H](NC(=O)c1nc[nH]c1C(=O)N1CCC(C)CC1)C(=O)OC(C)(C)C,5.1,-0.1,82.0*,3.2
C[C@@H]1CN([C@@H](C)CO)C(=O)c2cc(NC(=O)c3ccncc3)ccc2O[C@@H](C)CCCCO[C@H]1CN(C)C(=O)Nc1cccc2ccccc12,-21.7,-1.3,10.1,-0.3
COc1ccccc1/C=C/C(=O)Nc1ccc2c(c1)CCC2,/,0.0,/,/
C[C@H](CO)N1C[C@H](C)[C@H](CN(C)C(=O)Nc2ccc(F)cc2)OCCCC[C@H](C)Oc2ccc(NC(=O)c3ccccc3)cc2C1=O,/,-0.3,83.8*,-1.8
C[C@@H]1CN([C@H](C)CO)C(=O)Cc2cc(NC(=O)Nc3cccc4ccccc34)ccc2O[C@@H]1CN(C)Cc1ccccc1,-4.4,0.2,2.6,4.7
O=C(CSCc1ccccc1)Nc1ccc2c(c1)OCO2,23.8,/,/,-2.6
